Test [1] can be described thus: RPL19A-GFP modulators, yeast TOR pathway, confirmation, cell-based, S. cerevisiae, flow cytometry, cherry picks, mother/daughter gates (AID 2270;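 active = GFP response below 50% of the DMSO control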). The note with it: S. cerevisiae RPL19A-GFP strain, 3 h, at 10 µM, stronger effect = lower value, 100 = same GFP as DMSO wells. For orientation: Flow cytometry measures light scatter and fluorescence of single cells or particles in a stream.

A short description of test [2]: LAP4-GFP expression modulators in yeast, confirmation, cell-based, cherry picks, flow cytometry, mother/daughter gates (AID 2271;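 active = GFP response above 150% of the DMSO control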;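 note: ratio of sample to DMSO plate mean so 100% equals DMSO level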). The note with it: S. cerevisiae LAP4-GFP strain, 3 h, at 10 µM, stronger effect = higher value, 100 means same as DMSO control. In short, it runs like this:
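Test system: GFP-fusion yeast strain. Medium: synthetic complete (SC) yeast growth medium. Timing: 3 h treatment at 30 °C with rotation. Measured by: GFP by flow cytometry. Control set: positive rapamycin (400 ng/mL), negative DMSO.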

Test [3] can be described thus: modulators of MEP2-GFP levels in yeast, confirmation, S. cerevisiae, flow cytometry GFP, cherry picks (AID 2272;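 active = GFP response above 150% of the DMSO control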;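 note: ratio of well signal to plate DMSO mean so 100% equals DMSO level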). The note with it: S. cerevisiae MEP2-GFP strain, 3 h, at 10 µM, stronger effect = higher value.
A short description of test [4]: AGP1-GFP expression modulators, hit retest, confirmation, cell-based, flow cytometry, S. cerevisiae, cherry picks (AID 2273).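 Note: median GFP channel fluorescence over the whole cell population gate.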 The note with it: S. cerevisiae AGP1-GFP strain, 3 h, at 10 µM.
Test [5] in a line: modulators of CIT2-GFP expression in yeast, confirmation, S. cerevisiae, GFP fusion, cherry picks, mother/daughter gates (AID 2274). The note with it: S. cerevisiae CIT2-GFP strain, flow cytometry, 3 h, at 10 µM, stronger effect = higher value.
The mark [6] stands for this setting: measured here: daughter cell gate.
Where [7] appears, read: measured here: mother cell gate.
The mark [8] stands for this setting: measured here: daughter cell gate response.
[9] abbreviates: measured here: mother cell gate response.

Active and inactive are the calls of the source.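 Rule for the calls, unless noted: active = GFP response above 150% of the DMSO level; inconclusive = fewer than 70 events counted for a yeast strain; inactive = the rest.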

With `CC(C)Cn1c(=O)c(C(=O)Nc2ccncc2)c(O)c2ccccc21`, the GFP response vs DMSO in test [1] is 94.7% (inactive); in test [1] (setting [6]), 101%; in test [1] (setting [7]), 85%; in test [3], 117% (inactive). Further, the figures for the GFP response relative to DMSO in test [2], in test [2] (setting [8]) and in test [2] (setting [9]) were 160% (active), 122% and 155%, respectively. For the same compound, the GFP response, % of DMSO in test [4] is 88.7% (inactive); in test [5], 97.8% (inactive); in test [5] (setting [6]), 99.7%; in test [5] (setting [7]), 90.2%.

On to `Cc1cccc(N=c2c([N+](=O)[O-])nn(-c3ccc(Cl)cc3)n2O)c1`, for which the GFP response vs DMSO in test [1] is 97% (inactive); in test [1] (setting [6]), 95.1%; in test [1] (setting [7]), 97.7%; in test [3], 102% (inactive). The results for the GFP response relative to DMSO in test [2], in test [2] (setting [8]) and in test [2] (setting [9]) were 111% (inactive), 104% and 114%, respectively. For the same compound, the GFP response, % of DMSO in test [4] is 90.4% (inactive); in test [5], 107% (inactive); in test [5] (setting [6]), 103%; in test [5] (setting [7]) it was 108%.

For `CCC(=O)Nc1cccc(C(=O)/C=C/c2ccccc2)c1`, the GFP response vs DMSO is 102% (inactive) in test [1], 102% in test [1] (setting [6]), 101% in test [1] (setting [7]) and 109% (inactive) in test [3]. Besides, the GFP response relative to DMSO in test [2] was 105% (inactive); in test [2] (setting [8]), 102%; in test [2] (setting [9]), 106%. Further, the GFP response, % of DMSO is 97.3% (inactive) in test [4], 97.3% (inactive) in test [5], 95.6% in test [5] (setting [6]) and 95.6% in test [5] (setting [7]).

With `O=C(/C=C/c1ccccc1)c1ccccc1O`, the GFP response vs DMSO in test [1] is 103% (inactive); in test [1] (setting [6]) it was 105%; in test [1] (setting [7]), 103%; in test [3] it was 153% (inactive). For the same compound, the GFP response relative to DMSO in test [2] was 130% (inactive); in test [2] (setting [8]), 130%; in test [2] (setting [9]), 129%. Also, the GFP response, % of DMSO was 108% (inactive) in test [4], 137% (inactive) in test [5], 139% in test [5] (setting [6]) and 132% in test [5] (setting [7]).

Consider `Clc1ccc(Nc2ncnc3ccc(Br)cc23)cc1`, for which the GFP response vs DMSO in test [1] is 98.4% (inactive); in test [1] (setting [6]), 89.5%; in test [1] (setting [7]), 99%; in test [3], 95.4% (inactive). Moreover, the GFP response relative to DMSO in test [2] is 122% (inactive); in test [2] (setting [8]), 102%; in test [2] (setting [9]) it was 124%. Further, the GFP response, % of DMSO in test [4] was 86.2% (inactive); in test [5], 86.3% (inactive); in test [5] (setting [6]), 83.5%; in test [5] (setting [7]), 84%.

For the compound `Cc1cc(C)n(C(=O)/C(C#N)=N\Nc2ccccc2[N+](=O)[O-])n1`, the GFP response vs DMSO in test [1] is 91.7% (inactive); in test [1] (setting [6]) it was 71.4%; in test [1] (setting [7]), 88.6%; in test [3] it was 163% (inactive). The GFP response relative to DMSO in test [2] is 138% (inactive); in test [2] (setting [8]), 98.7%; in test [2] (setting [9]), 154%. For the same compound, the GFP response, % of DMSO is 123% (inactive) in test [4], 102% (inactive) in test [5], 73.6% in test [5] (setting [6]) and 105% in test [5] (setting [7]).

As to `O=C(Oc1c(Cl)cc(Cl)c2cccnc12)c1ccco1`, the GFP response vs DMSO in test [1] is 103% (inactive); in test [1] (setting [6]), 89.2%; in test [1] (setting [7]) it was 100%; in test [3] it was 128% (inactive). The GFP response relative to DMSO was 196% (active) in test [2], 148% in test [2] (setting [8]) and 199% in test [2] (setting [9]). For the same compound, the GFP response, % of DMSO is 95.9% (inactive) in test [4], 95.9% (inactive) in test [5], 86.6% in test [5] (setting [6]) and 93.2% in test [5] (setting [7]).

With `COCc1nnc(NC(=O)c2ccc(S(=O)(=O)N3CCCCCC3)cc2)o1`, the GFP response vs DMSO in test [1] was 105% (inactive); in test [1] (setting [6]), 99.8%; in test [1] (setting [7]) it was 105%; in test [3], 107% (inactive). Moreover, the GFP response relative to DMSO in test [2] is 105% (inactive); in test [2] (setting [8]) it was 97.5%; in test [2] (setting [9]), 107%. Moreover, the GFP response, % of DMSO was 101% (inactive) in test [4], 97.3% (inactive) in test [5], 97.4% in test [5] (setting [6]) and 96.8% in test [5] (setting [7]).

On to `COc1ccc(N2CCN(C(=O)c3ccc(OCC4CCCO4)cc3)CC2)cc1` (stereo unspecified), for which the GFP response vs DMSO is 99.2% (inactive) in test [1], 98.8% in test [1] (setting [6]), 98.3% in test [1] (setting [7]) and 99% (inactive) in test [3]. For the same compound, the GFP response relative to DMSO was 99.5% (inactive) in test [2], 101% in test [2] (setting [8]) and 98.4% in test [2] (setting [9]). Moreover, the GFP response, % of DMSO in test [4] was 99.8% (inactive); in test [5], 100% (inactive); in test [5] (setting [6]) it was 101%; in test [5] (setting [7]) it was 99.3%.

For the compound `C/C(=N\NC(=O)COc1ccccc1-c1ccccc1)c1ccccn1`, the GFP response vs DMSO was 101% (inactive) in test [1], 99.1% in test [1] (setting [6]), 102% in test [1] (setting [7]) and 96.6% (inactive) in test [3]. In addition, the results for the GFP response relative to DMSO in test [2], in test [2] (setting [8]) and in test [2] (setting [9]) were 145% (inactive), 136% and 162%, respectively. In addition, the GFP response, % of DMSO in test [4] was 94.5% (inactive); in test [5], 102% (inactive); in test [5] (setting [6]), 106%; in test [5] (setting [7]), 97.7%.

For the compound `CCOC(=O)CS(=O)(=O)c1nc(-c2ccccc2)cc(C(F)(F)F)n1`, the GFP response vs DMSO was 101% (inactive) in test [1], 105% in test [1] (setting [6]), 96.2% in test [1] (setting [7]) and 130% (inactive) in test [3]. Moreover, the figures for the GFP response relative to DMSO in test [2], in test [2] (setting [8]) and in test [2] (setting [9]) were 204% (active), 192% and 206%, respectively. Also, the GFP response, % of DMSO in test [4] was 110% (inactive); in test [5], 110% (inactive); in test [5] (setting [6]), 110%; in test [5] (setting [7]) it was 101%.

With `CCC(=O)N/C(N)=N/c1nc2ccccc2o1`, the GFP response vs DMSO is 83.5% (inactive) in test [1], 85.1% in test [1] (setting [6]), 84.8% in test [1] (setting [7]) and 109% (inactive) in test [3]. The GFP response relative to DMSO is 110% (inactive) in test [2], 106% in test [2] (setting [8]) and 112% in test [2] (setting [9]). In addition, the GFP response, % of DMSO is 96.2% (inactive) in test [4], 98.3% (inactive) in test [5], 97.2% in test [5] (setting [6]) and 99.7% in test [5] (setting [7]).

Turning to `O=C1CC(Sc2nnc(-c3ccccc3)o2)C(=O)N1c1ccccc1` (stereo unspecified), the GFP response vs DMSO is 99.9% (inactive) in test [1], 98.7% in test [1] (setting [6]), 100% in test [1] (setting [7]) and 102% (inactive) in test [3]. Besides, the results for the GFP response relative to DMSO in test [2], in test [2] (setting [8]) and in test [2] (setting [9]) were 106% (inactive), 105% and 107%, respectively. The GFP response, % of DMSO in test [4] was 98.7% (inactive); in test [5], 97.8% (inactive); in test [5] (setting [6]), 99.7%; in test [5] (setting [7]), 93.4%.

On to `COC(=O)c1ccc(/C=C/C(=O)c2ccc(OC)cc2)cc1`, for which the GFP response vs DMSO in test [1] is 99.9% (inactive); in test [1] (setting [6]), 97.8%; in test [1] (setting [7]), 101%; in test [3], 104% (inactive). For the same compound, the GFP response relative to DMSO in test [2] is 114% (inactive); in test [2] (setting [8]), 108%; in test [2] (setting [9]), 111%. Also, the GFP response, % of DMSO in test [4] is 94.9% (inactive); in test [5] it was 99.3% (inactive); in test [5] (setting [6]), 100%; in test [5] (setting [7]), 99.1%.

`CN1CCN(CCCCOc2ccccc2C=O)CC1`: the GFP response vs DMSO is 99.5% (inactive) in test [1], 97.8% in test [1] (setting [6]), 101% in test [1] (setting [7]) and 104% (inactive) in test [3]. Also, the values for the GFP response relative to DMSO in test [2], in test [2] (setting [8]) and in test [2] (setting [9]) were 97.4% (inactive), 97.2% and 99.3%, respectively. For the same compound, the GFP response, % of DMSO in test [4] was 102% (inactive); in test [5], 97.8% (inactive); in test [5] (setting [6]) it was 94.8%; in test [5] (setting [7]) it was 98.7%.

Turning to `Cc1cccn2c(=O)c(/C=C(\C#N)C(=O)NCc3ccccc3)c(N3CCC(C(N)=O)CC3)nc12`, the GFP response vs DMSO in test [1] was 98.7% (inactive); in test [1] (setting [6]) it was 99%; in test [1] (setting [7]), 97.5%; in test [3], 101% (inactive). In addition, the GFP response relative to DMSO is 101% (inactive) in test [2], 102% in test [2] (setting [8]) and 101% in test [2] (setting [9]). Moreover, the GFP response, % of DMSO was 104% (inactive) in test [4], 101% (inactive) in test [5], 103% in test [5] (setting [6]) and 103% in test [5] (setting [7]).

For the origin of these results see PubChem BioAssay.
